Active and inactive are the calls of the source. The calls are words filed in the database; no cut-off is given here.
What was measured:
Mus musculus [1] = assay: Neurotoxicity in CF1 albino mouse at 300 mg/kg, ip after 0.5 hrs; type: toxicity, organism-based; parameters: dose 300 mg/kg, route intraperitoneal; details: in vivo
Outline: (§1)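 Male CF no. 1 albino mice (18-25 g) received a single ip dose as a suspension in 0.5% methylcellulose. The read-out was the number of animals showing neurotoxicity (minimal motor impairment) over the number tested.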

Mus musculus [2] = assay: Neurotoxicity in CF1 albino mouse assessed as minimal motor impairment at 60 mg/kg, ip; type: toxicity, organism-based; parameters: dose 60 mg/kg, route intraperitoneal; details: in vivo; outline: as §1
Mus musculus [3] = assay: Teratogenic effect in SWV mouse assessed as number of implants at 336 mg/kg, ip administered on morning of day 8 of gestation; type: toxicity, organism-based; parameters: dose 336 mg/kg, route intraperitoneal; details: in vivo
Outline: (§2)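 Inbred SWV mouse strain highly susceptible to VPA-induced neural tube defects. Each dam received a single ip injection on gestation day 8.5, dosed within 1.8-4.2 mmol/kg, against a control of 25% aqueous Cremophor EL. Groups were compared with the control, and with the matched VPA sodium-salt dose, by Fisher's exact test (p < 0.05).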

Rattus norvegicus [4] = assay: Anticonvulsant activity in albino Sprague-Dawley rat assessed as protection against scMet-induced seizures at 2 mg/kg, po; type: functional, organism-based; parameters: dose 2 mg/kg
Outline: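 Oral dosing of male Sprague-Dawley rats (100-150 g) with compound in 0.5% methylcellulose. Convulsant challenge given subcutaneously as a 2.82% pentylenetetrazol solution in 0.9% saline. Groups of about 8 rats per dose. For quantitation, doses spanning 0% to 100% protection were fitted by probit analysis to give ED50 with 95% confidence interval.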

Mus musculus [5] = assay: Anticonvulsant activity in ip dosed CF1 albino mouse assessed as protection against 44 mA-current-induced seizure by 6Hz psychomotor seizure test; type: functional
Outline: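 In the 6 Hz psychomotor seizure test, male CF no. 1 albino mice (18-25 g) received the compound ip in 0.5% methylcellulose. Stimulation was at 32 or 44 mA. Doses were varied to give 3-4 points between 0% and 100% protection, and ED50 with 95% confidence interval came from probit analysis.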

Rattus norvegicus [6] = assay: Neurotoxicity in albino Sprague-Dawley rat at 50 mg/kg, po; type: toxicity, organism-based; parameters: dose 50 mg/kg, route oral; details: in vivo
Outline: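 Neurotoxicity was scored in male Sprague-Dawley albino rats (100-150 g) dosed orally with a suspension in 0.5% methylcellulose. The read-out was the fraction of animals showing neurotoxicity (minimal motor impairment).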

Rattus norvegicus [7] = assay: Anticonvulsant activity in albino Sprague-Dawley rat assessed as protection against maximal electroshock-induced seizures at 50 mg/kg, po after 15 mins; type: functional
Outline: (§3)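 Adult male Sprague-Dawley albino rats (100-150 g) dosed orally with compound suspended in 0.5% methylcellulose (0.04 mL per 10 g). Maximal electroshock challenge at the stated time. Protection is scored in 25% steps as the fraction of animals protected, with neurotoxicity recorded in parallel.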

Rattus norvegicus [8] = assay: Anticonvulsant activity in albino Sprague-Dawley rat assessed as protection against scMet-induced seizures at 50 mg/kg, po after 15 mins; type: functional
Outline: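 Male Sprague-Dawley albino rats (100-150 g) were given the compound orally as a suspension in 0.5% methylcellulose. Seizures were induced by subcutaneous pentylenetetrazol, dissolved in 0.9% saline as a 2.82% solution. The read-out was animals protected over animals tested.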

[9] = Neurotoxicity in ip dosed CF1 albino mouse assessed as minimal motor impairment; type: toxicity, organism-based; details: CF1, mouse, in vivo
Outline: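 Mice: male CF no. 1 albino (18-25 g), ip dosing in 0.5% methylcellulose. Minimal motor impairment was scored, with doses varied to give four points between no impairment and all animals impaired.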

Rattus norvegicus [10] = assay: Anticonvulsant activity in po dosed albino Sprague-Dawley rat assessed as protection against scMet-induced seizures; type: functional
Outline: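 Male Sprague-Dawley albino rats (100-150 g) were dosed orally in 0.5% methylcellulose and tested by MES or by sc pentylenetetrazol (2.82% in 0.9% saline). Doses were varied to give 3-4 points between 0% and 100% protection. ED50 and 95% confidence intervals came from probit analysis.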

Mus musculus [11] = assay: Teratogenic effect in VPA-induced SWV mouse assessed as number of fetuses with neural tube deffects at 336 mg/kg, ip administered on morning of day 8 of gestation; type: toxicity, organism-based; parameters: dose 336 mg/kg, route intraperitoneal; details: in vivo; outline: as §2
Mus musculus [12] = assay: Anticonvulsant activity in CF1 albino mouse assessed as protection against scMet-induced seizures at 300 mg/kg, ip after 0.5 hrs; type: functional, organism-based; parameters: dose 300 mg/kg
Outline: (§4)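 Adult male CF no. 1 albino mice (18-25 g) dosed intraperitoneally with compound suspended in 0.5% methylcellulose (0.01 mL/g). Convulsant challenge given subcutaneously as a 0.85% pentylenetetrazol solution in 0.9% saline. Read-out is animals protected over animals tested, with neurotoxicity scored in parallel.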

Mus musculus [13] = organism: Mus musculus; assay: Protective index, ratio of TD50 for CF1 albino mouse to ED50 for 44 mA-current-induced CF1 albino mouse seizure model; type: functional
Outline: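 Protective index is the mouse TD50 (minimal motor impairment) divided by the 6 Hz test ED50 at 32 or 44 mA. Male CF no. 1 mice were dosed ip in 0.5% methylcellulose, and values came from probit analysis.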

Mus musculus [14] = assay: Anticonvulsant activity in ip dosed CF1 albino mouse assessed as protection against maximal electroshock-induced seizures; type: functional
Outline: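 Male CF no. 1 albino mice (18-25 g) were dosed ip in 0.5% methylcellulose and tested by maximal electroshock. Doses were varied to give 3-4 points between 0% and 100% protection. ED50 with 95% confidence interval came from probit analysis.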

Mus musculus [15] = assay: Anticonvulsant activity in CF1 albino mouse assessed as protection against scMet-induced seizures at 300 mg/kg, ip after 4 hrs; type: functional, organism-based; parameters: dose 300 mg/kg; outline: as §4
Mus musculus [16] = assay: Teratogenic effect in SWV mouse assessed as number of litters at 502 mg/kg, ip administered on morning of day 8 of gestation; type: toxicity, organism-based; parameters: dose 502 mg/kg, route intraperitoneal; details: in vivo; outline: as §2
Mus musculus [17] = assay: Anticonvulsant activity in CF1 albino mouse assessed as protection against maximal electroshock-induced seizures at 100 mg/kg, ip after 0.5 hrs; type: functional, organism-based; parameters: dose 100 mg/kg
Outline: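 Adult male CF no. 1 albino mice (18-25 g). Test compound suspended in 0.5% methylcellulose and given intraperitoneally at 0.01 mL/g body weight. Maximal electroshock challenge at the stated time. Read-out is the number of animals protected over the number tested; neurotoxicity is scored in parallel.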

Rattus norvegicus [18] = assay: Anticonvulsant activity in albino Sprague-Dawley rat assessed as protection against maximal electroshock-induced seizures at 100 mg/kg, po; type: functional, organism-based; parameters: dose 100 mg/kg; outline: as §3
Rattus norvegicus [19] = assay: Anticonvulsant activity in albino Sprague-Dawley rat assessed as protection against maximal electroshock-induced seizures at 50 mg/kg, po after 1 hr; type: functional; outline: as §3
Rattus norvegicus [20] = assay: Anticonvulsant activity in albino Sprague-Dawley rat assessed as protection against maximal electroshock-induced seizures at 50 mg/kg, po after 2 hrs; type: functional; outline: as §3
Mus musculus [21] = assay: Anticonvulsant activity in CF1 albino mouse assessed as protection against 44 mA-current-induced seizure at 25 mg/kg, ip by 6Hz psychomotor seizure test; type: functional, organism-based; parameters: dose 25 mg/kg
Outline: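 6 Hz psychomotor seizure test in male CF no. 1 mice, with compound given ip as a 0.5% methylcellulose suspension. Groups of 8 animals per dose. The 32 mA test used 25, 70 and 130 mg/kg; the 44 mA test used 25, 50, 75 and 100 mg/kg. ED50 and 95% confidence interval were obtained by probit analysis.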

Mus musculus [22] = assay: Anticonvulsant activity in CF1 albino mouse assessed as protection against scMet-induced seizures at 50 mg/kg, ip; type: functional, organism-based; parameters: dose 50 mg/kg; outline: as §4
Mus musculus [23] = assay: Teratogenic effect in SWV mouse assessed as number of dead fetuses at 502 mg/kg, ip administered on morning of day 8 of gestation; type: toxicity, organism-based; parameters: dose 502 mg/kg, route intraperitoneal; details: in vivo; outline: as §2

CC1(C)C(C)(C)C1(F)C(N)=O
Activity (Mus musculus [1]): Toxic | Activity (Mus musculus [2]): Non-toxic | Activity (Mus musculus [3]): 112 | Activity (Rattus norvegicus [4]): inactive | ED50 (Mus musculus [5]): 59 mg/kg | Activity (Rattus norvegicus [6]): Not Active | Activity (Rattus norvegicus [7]): inactive | Activity (Rattus norvegicus [8]): 100% | TD50 [9]: 120 mg/kg | ED50 (Rattus norvegicus [10]): 6.4 mg/kg | Activity (Mus musculus [11]): 0 | Activity (Mus musculus [12]): Toxic | PI (Mus musculus [13]): 2 | ED50 (Mus musculus [14]): > 200 mg/kg | Activity (Mus musculus [15]): Non-toxic | Activity (Mus musculus [16]): 10 | Activity (Mus musculus [17]): Non-toxic | Activity (Rattus norvegicus [18]): inactive | Activity (Rattus norvegicus [19]): inactive | Activity (Rattus norvegicus [20]): inactive | Activity (Mus musculus [21]): inactive | Activity (Mus musculus [22]): Active | Activity (Mus musculus [23]): 0

— ChEMBL document CHEMBL1153988 (J Med Chem, 2009)
